This note sets out measurements from ChEMBL document CHEMBL4350969, “Falcipain Inhibitors Based on the Natural Product Gallinamide A Are Potent in Vitro and in Vivo Antimalarials” (J Med Chem, 2019).

The source made the active and inactive calls. The rule behind the calls is not given here.

Data set [1] deals with T1, Falcipain 2 (Plasmodium falciparum, UniProt Q9N6S8).
T1 sequence (Q9N6S8 whole entry): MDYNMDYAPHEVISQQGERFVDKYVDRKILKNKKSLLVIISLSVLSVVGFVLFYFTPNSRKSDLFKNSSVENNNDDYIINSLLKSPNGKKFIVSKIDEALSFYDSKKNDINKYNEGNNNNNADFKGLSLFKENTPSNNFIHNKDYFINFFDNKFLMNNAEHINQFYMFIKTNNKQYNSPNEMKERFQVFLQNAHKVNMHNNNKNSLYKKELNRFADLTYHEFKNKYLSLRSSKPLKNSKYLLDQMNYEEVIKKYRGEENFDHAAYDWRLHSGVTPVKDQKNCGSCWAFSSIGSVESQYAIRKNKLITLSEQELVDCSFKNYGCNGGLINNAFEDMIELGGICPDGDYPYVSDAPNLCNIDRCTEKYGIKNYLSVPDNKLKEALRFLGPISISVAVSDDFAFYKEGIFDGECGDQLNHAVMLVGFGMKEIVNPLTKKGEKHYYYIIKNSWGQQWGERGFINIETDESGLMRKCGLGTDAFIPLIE
Kind of data set: Inhibition of Plasmodium falciparum N-terminal His6-tagged falcipain-2 (35 residues) expressed in Escherichia coli M15 pREP4 using Z-Lue-Arg-AMC as substrate measured after 30 mins by spectrofluorometric method. The gist of the method:
(§1)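 Recombinant heterologously expressed FP2 or FP3; inhibition measured by continuous kinetic cleavage of fluorogenic substrate Z-Leu-Arg-AMC.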

For data set [2], the system named is Plasmodium falciparum. Kind of data set: Antimalarial activity against synchronized ring stage CQ-resistant Plasmodium falciparum W2 infected in human erythrocytes incubated for 24 hrs followed by compound washout and subsequent compound addition and measured after 48 hrs by YOYO-1 probe-based flow cytometry. The format is functional, organism-based. (Flow cytometry measures light scatter and fluorescence of single cells or particles in a stream.)

Data set [3] has as its system Plasmodium falciparum. Kind of data set: Antimalarial activity against synchronized ring stage CQ-sensitive Plasmodium falciparum 3D7 infected in human erythrocytes incubated for 24 hrs followed by compound washout and subsequent compound addition and measured after 48 hrs by YOYO-1 probe-based flow cytometry. It is filed as functional, organism-based.
Data set [4] deals with T2, Cysteine protease falcipain-3 (Plasmodium falciparum, UniProt Q9NAW4).
T2 sequence (Q9NAW4 whole entry): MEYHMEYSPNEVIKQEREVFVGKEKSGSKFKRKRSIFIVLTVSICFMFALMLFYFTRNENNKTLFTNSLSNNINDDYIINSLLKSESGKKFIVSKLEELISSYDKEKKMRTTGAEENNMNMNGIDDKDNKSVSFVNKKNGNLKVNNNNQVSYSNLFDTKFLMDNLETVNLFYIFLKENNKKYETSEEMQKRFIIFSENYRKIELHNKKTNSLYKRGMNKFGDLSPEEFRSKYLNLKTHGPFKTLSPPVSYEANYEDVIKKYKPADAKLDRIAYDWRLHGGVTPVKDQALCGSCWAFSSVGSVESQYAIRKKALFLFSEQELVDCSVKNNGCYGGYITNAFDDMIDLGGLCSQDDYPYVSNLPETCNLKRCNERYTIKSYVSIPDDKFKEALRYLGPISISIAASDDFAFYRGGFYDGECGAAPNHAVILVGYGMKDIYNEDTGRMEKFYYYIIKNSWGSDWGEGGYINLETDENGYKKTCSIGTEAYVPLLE
Kind of data set: Inhibition of Plasmodium falciparum N-terminal His-tagged falcipain-3 (33 residues) expressed in Escherichia coli M15 pREP4 using Z-Leu-Arg-AMC as substrate measured after 30 mins by spectrofluorometric method. In a few lines:
as §1

Data set [5] in a line: Half life in Swiss mouse blood at 1 ug/ml by UPLC-MS analysis. The format is ADME, tissue-based. As to conditions: whole blood.
Data set [6] relates to HEK293. Kind of data set: Cytotoxicity against HEK293 cells assessed as reduction in cell viability at 25 uM measured after 18 hrs by alamar blue assay. It is filed as cell-based. The note with it: human, hek293, 18 h. On the technique in general: Alamar Blue is a resazurin reagent that responds to reducing activity.
Data set [7] is described as follows: Drug metabolism in mouse liver microsomes assessed as N,N-bis-demethylation at 10 uM measured after 60 mins in presence of NADPH-generating system by UPLC-MS analysis. It is filed as ADME, Microsome. As to conditions: 1 h. (In general: Liver microsomes are a subcellular fraction often used to study metabolism.)
A short description of data set [8]: Drug metabolism in human liver microsomes assessed as N,N-bis-demethylation at 10 uM measured after 60 mins in presence of NADPH-generating system by UPLC-MS analysis. It is filed as ADME, Microsome. As to conditions: 1 h.
Data set [9] in a line: Half life in Swiss mouse plasma at 1 ug/ml by UPLC-MS analysis. The format is ADME, cell-free. In a few lines:
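Fresh whole blood from non-fasted male Swiss outbred mice; plasma separated by centrifugation. Compound spiked to 1 μg/mL final (0.2% DMSO, 0.4% acetonitrile), kept at 37 °C; aliquots taken over 4 h (n=3 per time point), snap-frozen, protein precipitated with acetonitrile, UPLC-MS (ESI+) against matrix calibration standards. Exponential decay fit gives k; half-life = ln(2)/k.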

Data set [10] deals with Plasmodium berghei. Kind of data set: Antimalarial activity against Plasmodium berghei ANKA infected in specific pathogen-free C57BL/6 mouse assessed as reduction in disease severity at 100 mg/kg, po administered once daily for 4 days measured up to 35 days post-infection by rapid staining-based microscopic analysis. The format is functional, organism-based. In a few lines: (§2)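 Female C57BL/6 mice, 8–9 weeks old, inoculated i.p. with 10^6 P. berghei ANKA-parasitized red cells. Compound dissolved in DMSO, diluted in 154 mM NaCl, given by oral gavage at 100 mg/kg on days 4, 5, 6 and 7 post-infection. Tail-vein thin smears stained with Rapid Stain, % parasitemia by microscopy; mice euthanized at signs of severe disease.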

Data set [11] deals with Plasmodium berghei. Kind of data set: Antimalarial activity against Plasmodium berghei ANKA infected in specific pathogen-free C57BL/6 mouse assessed as reduction in parasitemia at 100 mg/kg, po administered once daily for 4 days measured up to 35 days post-infection by rapid staining-based microscopic analysis. It is filed as functional, organism-based. In a few lines: as §2

For data set [12], the system named is Plasmodium berghei. Kind of data set: Antimalarial activity against Plasmodium berghei ANKA infected in specific pathogen-free C57BL/6 mouse assessed as reduction in parasitemia at 50 mg/kg, ip administered once daily for 4 days measured up to 35 days post-infection by rapid staining-based microscopic analysis. The format is functional, organism-based. In a few lines: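 Established-infection model: female C57BL/6 mice inoculated i.p. with 10^6 PbA-parasitized red cells; compound in DMSO diluted in saline given i.p. at 50 mg/kg on days 4, 5, 6 and 7 post-infection, chloroquine 50 mg/kg as comparator, vehicle controls; 7 mice per group. Tail-vein smears, % parasitemia by microscopy, mean ± SEM; survival recorded.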

In the case of `COC1=CC(=O)N(C(=O)/C=C/[C@H](C)NC(=O)[C@H](CC2CCCCC2)NC(=O)[C@H](CC2CCCCC2)NC(=O)C2CCN(C)CC2)[C@H]1Cc1c[nH]c2ccccc12`, the IC50 (commonly the midpoint of a concentration-inhibition curve) in [1] was determined as 455 nM; in data set [2], 55 nM; in [3], 164 nM; in data set [4] it was 547 nM.
The like results for `COC1=CC(=O)N(C(=O)/C=C/[C@H](C)NC(=O)[C@H](CC2CCCCC2)NC(=O)[C@H](CC2CCCCC2)NC(=O)[C@H](C(C)C)N(C)C)[C@H]1Cc1c[nH]c2ccccc12` were, in that order, 464 nM, 119 nM, 229 nM and 459 nM.
The like results for `COC1=CC(=O)N(C(=O)/C=C/[C@H](C)NC(=O)[C@H](CCc2ccccc2)NC(=O)[C@H](CC2CCCCC2)NC(=O)[C@H](C(C)C)N(C)C)[C@H]1Cc1c[nH]c2ccccc12` were, in that order, 3520 nM, 478 nM, 1250 nM and 8790 nM.
As to `COC1=CC(=O)N(C(=O)/C=C/[C@@H](NC(=O)[C@H](CC(C)C)NC(=O)[C@H](CC(C)C)NC(=O)[C@H](C(C)C)N(C)C)C2CCCCC2)[C@H]1Cc1c[nH]c2ccccc12.O=C(O)C(F)(F)F`, the half-life at 1 ug/ml in data set [5] and in data set [9] was more than 10 h throughout. Moreover, the Activity result in data set [6] is recorded as “Non-Toxic”. Further, the IC50 in data set [1] turned out to be 84 nM; in [2], 10 nM; in data set [3], 9 nM; in data set [4], 484 nM. In addition, the Drug metabolism entry in [7] and in [8] was “Metabolite_Detected” throughout.
In the case of `CC(C)C[C@H](NC(=O)[C@@H]1O[C@H]1C(=O)O)C(=O)NCCCCN=C(N)N`, the IC50 was determined as 68 nM in data set [1] and 136 nM in [4].
Consider `CCN(CC)CCCC(C)Nc1ccnc2cc(Cl)ccc12` (stereo unspecified), for which the outcome in [10], in [11] and in data set [12] was Active.
Take `COC1=CC(=O)N(C(=O)/C=C/[C@H](C)NC(=O)C(C)(C)NC(=O)[C@H](CC(C)C)NC(=O)[C@H](C(C)C)N(C)C)[C@H]1Cc1c[nH]c2ccccc12`: the concentration for half-maximal inhibition (IC50) in data set [1] was more than 50000 nM; in data set [2] it was 3730 nM; in [3], more than 10000 nM; in [4], more than 50000 nM.
Consider `COC1=CC(=O)N(C(=O)/C=C/[C@@H](NC(=O)[C@H](CC(C)C)NC(=O)[C@H](CC2CCCCC2)NC(=O)[C@H](C(C)C)N(C)C)C2CCCCC2)[C@H]1Cc1c[nH]c2ccccc12`, for which the IC50 in data set [1] is 169 nM; in data set [2], 95 nM; in [3], 83 nM; in data set [4], 490 nM.
For `COC1=CC(=O)N(C(=O)/C=C/[C@H](C)NC(=O)[C@H](CC(C)C)NC(=O)[C@H](Cc2ccccc2)NC(=O)[C@H](C(C)C)N(C)C)[C@H]1Cc1c[nH]c2ccccc12`, in that order: 60 nM, 10 nM, 24 nM and 851 nM.
Consider `COC1=CC(=O)N(C(=O)/C=C/[C@H](C)NC(=O)[C@H](CC(C)C)NC(=O)[C@H](CC(C)C)NC(=O)[C@H](C(C)C)N(C)C)[C@H]1Cc1c[nH]c2ccccc12.O=C(O)C(F)(F)F`, for which the half-life at 1 ug/ml in data set [5] and in data set [9] was less than 0.0333 h in each case. Also, the Activity result in [6] is reported as “Non-Toxic”.
Regarding `COC1=CC(=O)N(C(=O)/C=C/[C@H](C)NC(=O)[C@H](CC(C)C)NC(=O)[C@H](CC2CCCCC2)NC(=O)[C@H](C(C)C)N(C)C)[C@H]1Cc1c[nH]c2ccccc12`, the IC50 came to 59 nM in data set [1], 11 nM in [2], 14 nM in [3] and 131 nM in data set [4].
The like results for `COC1=CC(=O)N(C(=O)/C=C/[C@H](CC2CCCCC2)NC(=O)[C@H](CC(C)C)NC(=O)[C@H](CC(C)C)NC(=O)[C@H](C(C)C)N(C)C)[C@H]1Cc1c[nH]c2ccccc12` were, in that order, 270 nM, 54 nM, 76 nM and 2570 nM.
The like results for `COC1=CC(=O)N(C(=O)/C=C/[C@H](C)NC(=O)[C@H](CC2CCCCC2)NC(=O)[C@H](CC(C)C)NC(=O)[C@H](C(C)C)N(C)C)[C@H]1Cc1c[nH]c2ccccc12` were, in that order, 235 nM, 37 nM, 72 nM and 407 nM.
For `C[C@@H]1CC[C@H]2[C@@H](C)C(=O)O[C@@H]3O[C@@]4(C)CC[C@@H]1[C@]32OO4` [ARTEMISININ], the IC50 in [2] stood at 21 nM; in data set [3], 32 nM.
Regarding `COC1=CC(=O)N(C(=O)/C=C/[C@H](C)NC(=O)[C@H](CC2CCCCC2)NC(=O)[C@H](CC(C)C)NC(=O)C2CCN(C)CC2)[C@H]1Cc1c[nH]c2ccccc12`, the IC50 worked out at 156 nM in data set [1], 59 nM in data set [2], 205 nM in data set [3] and 480 nM in data set [4].
`COC1=CC(=O)N(C(=O)/C=C/[C@H](C)NC(=O)[C@H](CC(C)C)NC(=O)[C@H](CCc2ccccc2)NC(=O)[C@H](C(C)C)N(C)C)[C@H]1Cc1c[nH]c2ccccc12.O=C(O)C(F)(F)F`: the half-life (as a rule, how long it takes for the measured level to halve) at 1 ug/ml in data set [5] is 1.83 h; in [9], 9.28 h. Moreover, the Activity result in [6] was “Non-Toxic”. In addition, the IC50 was determined as 57 nM in data set [1], 7 nM in [2], 5 nM in [3] and 228 nM in data set [4]. In addition, the Drug metabolism result in data set [7] and in data set [8] was “Metabolite_Detected” throughout.
As for `COC1=CC(=O)N(C(=O)/C=C/C(C)(C)NC(=O)[C@H](CC(C)C)NC(=O)[C@H](CC(C)C)NC(=O)[C@H](C(C)C)N(C)C)[C@H]1Cc1c[nH]c2ccccc12`, the IC50 in [1] is more than 50000 nM; in data set [2] it was 1020 nM; in [3], 6990 nM; in [4], more than 50000 nM.
With `COC1=CC(=O)N(C(=O)/C=C/[C@H](C)NC(=O)[C@H](CCc2ccccc2)NC(=O)[C@H](CC(C)C)NC(=O)[C@H](C(C)C)N(C)C)[C@H]1Cc1c[nH]c2ccccc12`, the half-maximal inhibitory concentration (IC50) in [1] was found to be 3100 nM; in data set [2] it was 691 nM; in data set [3], 2590 nM; in [4], 10200 nM.
